Measured values as given in ChEMBL document CHEMBL1141405, “Design and synthesis of novel sulfonamide-containing bradykinin hB2 receptor antagonists. 2. Synthesis and structure-activity relationships of alpha,alpha-cycloalkylglycine sulfonamides” (J Med Chem, 2007).
pKi: −log10 of the molar value. Calls of active or inactive are those of the source. No cut-off for these calls is given here.

Experiments:
B2 bradykinin receptor [1] = biological target: T1, B2 bradykinin receptor (Cavia porcellus, UniProt O70526); assay: Antagonist potency on BK-induced contraction of guinea pig ileum longitudinal smooth muscle; format: functional, tissue-based; conditions: read-out: pA2 (converted)
T1 sequence (O70526 whole entry): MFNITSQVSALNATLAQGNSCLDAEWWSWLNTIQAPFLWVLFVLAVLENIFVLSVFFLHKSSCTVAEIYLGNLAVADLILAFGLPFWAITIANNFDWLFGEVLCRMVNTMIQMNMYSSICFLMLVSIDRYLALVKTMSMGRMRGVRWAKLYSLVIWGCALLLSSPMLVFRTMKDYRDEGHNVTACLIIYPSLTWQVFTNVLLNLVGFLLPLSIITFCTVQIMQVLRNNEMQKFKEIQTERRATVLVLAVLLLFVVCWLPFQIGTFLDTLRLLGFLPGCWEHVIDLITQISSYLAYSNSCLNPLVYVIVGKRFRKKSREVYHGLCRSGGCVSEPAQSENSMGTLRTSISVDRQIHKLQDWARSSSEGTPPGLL

[2] = biological target: T2, B2 bradykinin receptor (Cavia porcellus) (UniProt O70526); assay: Inhibition of BK-induced bronchoconstriction in Dunkin Hartley guinea pig at 300 nmol/kg, it; format: functional; set-up: scale not given: the % may be the effect or the level left
T2 sequence (whole entry): T1 sequence (O70526 whole entry)
How it was run: (§1)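 Compound was given intratracheally to anaesthetized guinea pigs. Five min later, BK (10 nmol/kg iv) challenge was given and repeated every 30 min for 210 min. Pulmonary insufflation pressure was monitored. Result is Σ%: residual BK response as % of basal, normalized to control at 5–210 min time points, expressed as % of theoretical maximum.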

B1 bradykinin receptor = biological target: T3, B1 bradykinin receptor (Homo sapiens, UniProt P46663); assay: Binding affinity to human bradykinin B1 receptor
T3 sequence (P46663 whole entry): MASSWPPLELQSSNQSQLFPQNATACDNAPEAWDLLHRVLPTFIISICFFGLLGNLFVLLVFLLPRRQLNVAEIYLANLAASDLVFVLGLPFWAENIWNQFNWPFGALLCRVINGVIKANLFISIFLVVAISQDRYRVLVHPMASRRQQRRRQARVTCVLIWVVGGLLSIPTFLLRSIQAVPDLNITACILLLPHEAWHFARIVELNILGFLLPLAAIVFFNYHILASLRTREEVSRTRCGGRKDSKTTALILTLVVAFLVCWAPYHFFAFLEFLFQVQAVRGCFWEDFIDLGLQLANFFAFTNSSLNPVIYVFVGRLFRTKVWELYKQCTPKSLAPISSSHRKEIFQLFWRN

[3] = biological target: T2, B2 bradykinin receptor (Cavia porcellus); assay: Effect on BK-induced hypotension in Dunkin Hartley guinea pig at 300 nmol/kg, it; format: functional
How it was run: as §1, with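 “Blood” for “Pulmonary insufflation”, “each observation” for “5–210 min”, “(5–210 min),” for “points,”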

B2 bradykinin receptor [4] = biological target: T4, B2 bradykinin receptor (Homo sapiens, UniProt P30411); assay: Displacement of [3H]BK from human bradykinin B2 receptor transfected in CHO cells; format: cell-based
T4 sequence (P30411 whole entry): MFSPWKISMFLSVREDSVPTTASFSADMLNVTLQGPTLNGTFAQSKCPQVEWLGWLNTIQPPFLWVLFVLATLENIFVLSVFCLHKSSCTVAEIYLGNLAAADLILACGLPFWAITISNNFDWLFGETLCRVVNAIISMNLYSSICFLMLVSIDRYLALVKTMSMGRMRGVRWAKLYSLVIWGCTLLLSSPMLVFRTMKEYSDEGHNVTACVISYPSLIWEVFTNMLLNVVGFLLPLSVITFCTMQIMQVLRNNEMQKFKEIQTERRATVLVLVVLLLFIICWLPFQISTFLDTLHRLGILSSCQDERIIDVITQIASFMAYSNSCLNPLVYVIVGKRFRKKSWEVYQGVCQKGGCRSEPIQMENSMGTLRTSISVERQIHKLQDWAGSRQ
How it was run: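 pKi from inhibition of specific [3H]-BK binding to membrane preparations of CHO cells stably transfected with the human B2 receptor.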

B2 bradykinin receptor [5] = biological target: T4, B2 bradykinin receptor; assay: Antagonist potency at human bradykinin B2 receptor assessed as effect on inositol monophosphate accumulation in CHOdhfr- cells; format: functional, cell-based; conditions: read-out: pA2 (converted)
How it was run: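 pA2 derived from antagonism of bradykinin-stimulated inositol monophosphate accumulation in CHOdhfr- cells stably transfected with the human B2 receptor.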

[6] = biological target: T2, B2 bradykinin receptor (Cavia porcellus); assay: Inhibition of BK-induced bronchoconstriction in Dunkin Hartley guinea pig at 100 nmol/kg, it; format: functional; set-up: scale not given: the % may be the effect or the level left; how it was run: as §1
[7] = biological target: T2, B2 bradykinin receptor (Cavia porcellus); assay: Effect on BK-induced hypotension in Dunkin Hartley guinea pig at 100 nmol/kg, it; format: functional
How it was run: as §1, with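 “Blood” for “Pulmonary insufflation”, “each observation” for “5–210 min”, “(5–210 min),” for “points,”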

[8] = biological target: T2, B2 bradykinin receptor (Cavia porcellus); assay: Inhibition of BK-induced bronchoconstriction in Dunkin Hartley guinea pig at 30 nmol/kg, it; format: functional; set-up: scale not given: the % may be the effect or the level left; how it was run: as §1
[9] = biological target: T2, B2 bradykinin receptor (Cavia porcellus); assay: Inhibition of BK-induced bronchoconstriction in Dunkin Hartley guinea pig at 10 nmol/kg, it; format: functional; set-up: scale not given: the % may be the effect or the level left; how it was run: as §1
[10] = biological target: Muscarinic acetylcholine receptor (Homo sapiens) (UniProt P20309+P08173+P11229+P08172+P08912); assay: Activity at muscarinic receptor at 1 uM; format: protein assay
Homo sapiens = organism: Homo sapiens; assay: Activity at nicotinic receptor at 1 uM

Kb (B2 bradykinin receptor [1]) | Activity [2] | pKi (B1 bradykinin receptor) | Activity [3] | pKi (B2 bradykinin receptor [4]) | Kb (B2 bradykinin receptor [5]) | Activity [6] | Activity [7] | Activity [8] | Activity [9] | Activity [10] | Activity (Homo sapiens) | SMILES
0.1 nM | 36% | < 5.00 | 75% | 9.00 | 0.251 nM | – | – | – | – | – | – | Cc1cc(C)c2cccc(OCc3c(Cl)ccc(S(=O)(=O)NC4(C(=O)N5CCN(C(=O)[C@@H](N)CCCCNC(=N)N)CC5)CCCC4)c3Cl)c2n1
– | – | < 5.00 | – | 9.40 | 5.01 nM | 54% | 91% | – | – | – | – | Cc1cc(C)c2cccc(OCc3c(Cl)ccc(S(=O)(=O)NC4(C(=O)N5CCN(C(=O)C[N+](C)(C)C)CC5)CCCC4)c3Cl)c2n1
– | – | < 5.00 | – | 9.70 | 1.58 nM | 57% | 96% | – | – | – | – | Cc1cc(C)c2cccc(OCc3c(Cl)ccc(S(=O)(=O)NC4(C(=O)N5CCN(C(=O)C[C@@H](N)CCC[N+](C)(C)C)CC5)CCCC4)c3Cl)c2n1
0.158 nM | 29% | < 5.00 | 67% | 8.80 | 0.794 nM | – | – | – | – | – | – | Cc1cc(C)c2cccc(OCc3c(Cl)ccc(S(=O)(=O)NC4(C(=O)N5CCN(C(=O)[C@@H](N)CCCCN(C)C)CC5)CCCC4)c3Cl)c2n1
– | 17% | < 5.00 | 87% | 9.40 | 1.58 nM | – | – | – | – | – | – | Cc1cc(C)c2cccc(OCc3c(Cl)ccc(S(=O)(=O)NC4(C(=O)N5CCN(C(=N)NCCC[N+](C)(C)C)CC5)CCCC4)c3Cl)c2n1
– | – | < 5.00 | – | 9.60 | 0.501 nM | 43% | 82% | – | – | – | – | Cc1cc(C)c2cccc(OCc3c(Cl)ccc(S(=O)(=O)NC4(C(=O)N5CCN(C(=O)[C@H](CCCN)[N+](C)(C)C)CC5)CCCC4)c3Cl)c2n1
– | – | < 5.00 | – | 9.90 | 1.26 nM | 72% | 94% | – | – | – | – | Cc1cc(C)c2cccc(OCc3c(Cl)ccc(S(=O)(=O)NC4(C(=O)N5CCN(C(=O)C[C@H](CCCN)[N+](C)(C)C)CC5)CCCC4)c3Cl)c2n1
– | – | < 5.00 | – | 10.00 | 0.631 nM | 61% | 90% | – | – | – | – | Cc1cc(C)c2cccc(OCc3c(Cl)ccc(S(=O)(=O)NC4(C(=O)N5CCN(C(=O)[C@H](CCCCNC(=N)N)[N+](C)(C)C)CC5)CCCC4)c3Cl)c2n1

The remaining lines, values behind:

SMILES | Kb (B2 bradykinin receptor [1]) | Activity [2] | pKi (B1 bradykinin receptor) | Activity [3] | pKi (B2 bradykinin receptor [4]) | Kb (B2 bradykinin receptor [5]) | Activity [6] | Activity [7] | Activity [8] | Activity [9] | Activity [10] | Activity (Homo sapiens)
Cc1cc(C)c2cccc(OCc3c(Cl)ccc(S(=O)(=O)NC(C)(C)C(=O)N4CCN(C(=O)C[C@@H](N)CCCN(C)C)CC4)c3Cl)c2n1 | 0.1 nM | 20% | < 5.00 | 63% | – | – | – | – | – | – | – | –
Cc1cc(C)c2cccc(OCc3c(Cl)ccc(S(=O)(=O)NC(C)(C)C(=O)N4CCN(C(=O)[C@@H](N)CCCN(C)C)CC4)c3Cl)c2n1 | 0.1 nM | 39% | < 5.00 | 79% | – | – | – | – | – | – | – | –
Cc1cc(C)c2cccc(OCc3c(Cl)ccc(S(=O)(=O)NC(C)(C)C(=O)N4CCN(C(=O)[C@@H](N)CCCCN(C)C)CC4)c3Cl)c2n1 | 0.2 nM | 37% | < 5.00 | 69% | – | – | – | – | – | – | – | –
Cc1cc(C)c2cccc(OCc3c(Cl)ccc(S(=O)(=O)NC4(C(=O)N5CCN(C(=O)[C@@H](N)CCC[N+](C)(C)C)CC5)CCOCC4)c3Cl)c2n1 [FASITIBANT] | – | – | < 5.00 | – | – | – | 13% | 60% | 39% | 63% | inactive | inactive
Cc1cc(C)c2cccc(OCc3c(Cl)ccc(S(=O)(=O)NC(C)(C)C(=O)N4CCN(C(=O)[C@@H](N)CCCCNC(=N)N)CC4)c3Cl)c2n1 | 0.1 nM | 54% | < 5.00 | 78% | 9.20 | 0.794 nM | – | – | – | – | – | –
Cc1cc(C)c2cccc(OCc3c(Cl)ccc(S(=O)(=O)NC4(C(=O)N5CCN(C(=O)C[C@@H](N)CCCN)CC5)CCCC4)c3Cl)c2n1 | – | – | < 5.00 | – | 9.20 | 0.501 nM | 46% | 100% | – | – | – | –
Cc1cc(C)c2cccc(OCc3c(Cl)ccc(S(=O)(=O)NC4(C(=O)N5CCN(C(=N)NCCCN(C)C)CC5)CCCC4)c3Cl)c2n1 | – | 24% | < 5.00 | 69% | 9.20 | 0.501 nM | – | – | – | – | – | –
Cc1cc(C)c2cccc(OCc3c(Cl)ccc(S(=O)(=O)N4CCC[C@@H]4C(=O)NCCCNC(=O)c4ccc(C(=N)N)cc4)c3Cl)c2n1 | 0.316 nM | 96% | < 5.00 | 100% | 9.40 | 0.398 nM | – | – | – | 73% | – | –
Cc1cc(C)c2cccc(OCc3c(Cl)ccc(S(=O)(=O)NC4(C(=O)N5CCN(C(=O)C[C@@H](N)CCCN(C)C)CC5)CCCC4)c3Cl)c2n1 | 0.0398 nM | 21% | < 5.00 | 51% | 9.20 | 1.58 nM | – | – | – | – | – | –
